In ChEMBL document CHEMBL1926500, “Design, synthesis, biological evaluation and molecular modeling of 1,3,4-oxadiazoline analogs of combretastatin-A4 as novel antitubulin agents” (Bioorg Med Chem, 2012):

Assays:
MCF7 = test: Antiproliferative activity against human MCF7 cells after 48 hrs by MTT assay; assay type: functional, cell-based; details: MCF7, 48 h
Procedure, shortened: (§1)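 Cells grown to log phase in RPMI 1640 with 10% FBS, seeded at 2×10^4 cells/mL, then left 24 h at 37 °C, 5% CO2 before dosing at pre-set concentrations. […] After 48 h exposure, MTT (2.5 mg/mL in PBS) was added for 4 h, then SDS/isobutyl alcohol/HCl extraction overnight at 37 °C, and OD read at 570 nm. Triplicate wells per concentration; each assay run at least three times; IC50 derived.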

[1] = Inhibition of bovine brain tubulin polymerization after 20 mins by turbidimetry; parameters: species or system Bos taurus
Procedure, shortened: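 Bovine brain tubulin, purified in-house, used at 10 μM in glutamate buffer and preincubated with varying compound concentrations at 30 °C, then cooled to 0 °C. GTP added, mixtures warmed to 30 °C in a recording spectrophotometer, and assembly followed turbidimetrically. IC50 is the concentration inhibiting extent of assembly by 50% after 20 min.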

HepG2 = test: Antiproliferative activity against human HepG2 cells after 48 hrs by MTT assay; assay type: functional, cell-based; details: HepG2, 48 h; procedure, shortened: as §1
B16-F10 [2] = test: Antiproliferative activity against mouse B16F10 cells after 48 hrs by MTT assay; assay type: functional, cell-based; details: B16-F10, 48 h; procedure, shortened: as §1
B16-F10 [3] = test: Cell cycle arrest in mouse B16F10 cells assessed as accumulation at G2/M phase at 2 ug/ml after 24 hrs by flow cytometry analysis (reference value: 17.67 %); assay type: functional
B16-F10 [4] = test: Cell cycle arrest in mouse B16F10 cells assessed as accumulation at Go/G1 phase at 2 ug/ml after 24 hrs by flow cytometry analysis (reference value: 70.4 %); assay type: functional
B16-F10 [5] = test: Cell cycle arrest in mouse B16F10 cells assessed as accumulation at S phase at 2 ug/ml after 24 hrs by flow cytometry analysis (reference value: 9.97 %); assay type: functional
B16-F10 [6] = test: Cell cycle arrest in mouse B16F10 cells assessed as accumulation at G2/M phase at 1 ug/ml after 24 hrs by flow cytometry analysis (reference value: 17.67 %); assay type: functional
B16-F10 [7] = test: Cell cycle arrest in mouse B16F10 cells assessed as accumulation at S phase at 1 ug/ml after 24 hrs by flow cytometry analysis (reference value: 9.97 %); assay type: functional

**Q.** For CC(=O)N1N=C(c2ccc3ccccc3c2)OC1c1ccccc1Br (centres undefined), which IC50 (MCF7) is on record?
**A.** 5.49 µM

**Q.** What about the IC50 [1] of the same compound?
**A.** 51.5 µM

**Q.** And the pIC50 [1]?
**A.** 3.88

**Q.** And the IC50 (HepG2)?
**A.** 3.98 µM

**Q.** And the IC50 (B16-F10 [2])?
**A.** 6.98 µM

**Q.** Which IC50 (MCF7) does the source give for CC(=O)N1N=C(c2ccc3ccccc3c2)OC1c1ccc([N+](=O)[O-])cc1 (centres undefined) here?
**A.** 7.59 µM

**Q.** What about the IC50 [1] of the same compound?
**A.** 103 µM

**Q.** What about the pIC50 [1] of the same compound?
**A.** 3.54

**Q.** And the IC50 (HepG2)?
**A.** 8.1 µM

**Q.** And the IC50 (B16-F10 [2])?
**A.** 9.32 µM

**Q.** With CC(=O)N1N=C(c2ccc3ccccc3c2)OC1c1ccc(F)cc1 (centres undefined) as the compound, how does the IC50 (MCF7) read?
**A.** 3.02 µM

**Q.** What about the IC50 [1] of the same compound?
**A.** 28.1 µM

**Q.** What about the pIC50 [1] of the same compound?
**A.** 4.07

**Q.** And the IC50 (HepG2)?
**A.** 1.82 µM

**Q.** What about the IC50 (B16-F10 [2]) of the same compound?
**A.** 4.65 µM

**Q.** For CC(=O)N1N=C(c2ccc3ccccc3c2)OC1c1ccsc1 (centres undefined), which IC50 (MCF7) is on record?
**A.** 7.98 µM

**Q.** What about the IC50 [1] of the same compound?
**A.** 51.9 µM

**Q.** What about the pIC50 [1] of the same compound?
**A.** 3.79

**Q.** And the IC50 (HepG2)?
**A.** 6.82 µM

**Q.** What about the IC50 (B16-F10 [2]) of the same compound?
**A.** 8.56 µM

**Q.** What does the source list for CC(=O)N1N=C(c2ccc3ccccc3c2)OC1c1ccc(Br)cc1 (centres undefined)?
**A.** IC50 (MCF7): 5.07 µM; IC50 [1]: 33.8 µM; pIC50 [1]: 4.06; IC50 (HepG2): 2.08 µM; IC50 (B16-F10 [2]): 4.68 µM

**Q.** With CC(=O)N1N=C(c2ccc3ccccc3c2)OC1c1cccnc1 (centres undefined) as the compound, how does the IC50 (MCF7) read?
**A.** 2.61 µM

**Q.** And the IC50 [1]?
**A.** 20.1 µM

**Q.** What about the pIC50 [1] of the same compound?
**A.** 4.19

**Q.** And the IC50 (HepG2)?
**A.** 2.86 µM

**Q.** And the IC50 (B16-F10 [2])?
**A.** 3.06 µM

**Q.** With CC(=O)N1N=C(c2ccc3ccccc3c2)OC1c1ccc(OCc2ccccc2)cc1 (centres undefined) as the compound, how does the IC50 (MCF7) read?
**A.** 5.49 µM

**Q.** What about the IC50 [1] of the same compound?
**A.** 58.2 µM

**Q.** And the pIC50 [1]?
**A.** 3.86

**Q.** What about the IC50 (HepG2) of the same compound?
**A.** 3.38 µM

**Q.** What about the IC50 (B16-F10 [2]) of the same compound?
**A.** 8.08 µM

**Q.** With CC(=O)N1N=C(c2ccc3ccccc3c2)OC1c1ccc2ccccc2c1 (centres undefined) as the compound, how does the IC50 (MCF7) read?
**A.** 1.01 µM

**Q.** What about the Activity (B16-F10 [3]) of the same compound?
**A.** 77.18%

**Q.** And the IC50 [1]?
**A.** 4.3 µM

**Q.** And the pIC50 [1]?
**A.** 4.93

**Q.** And the IC50 (HepG2)?
**A.** 0.85 µM

**Q.** What about the Activity (B16-F10 [4]) of the same compound?
**A.** 1.72%

**Q.** What about the Activity (B16-F10 [5]) of the same compound?
**A.** 2.04%

**Q.** And the IC50 (B16-F10 [2])?
**A.** 1.56 µM

**Q.** Which results are given for COc1ccc(C2OC(c3ccc4ccccc4c3)=NN2C(C)=O)cc1 (centres undefined)?
**A.** IC50 (MCF7): 7.35 µM; IC50 [1]: 105 µM; pIC50 [1]: 3.51; IC50 (HepG2): 3.6 µM; IC50 (B16-F10 [2]): 6.86 µM

**Q.** What does the source list for CC(=O)N1N=C(c2ccc3ccccc3c2)OC1c1ccccc1[N+](=O)[O-] (centres undefined)?
**A.** IC50 (MCF7): 18.2 µM; IC50 [1]: 140 µM; pIC50 [1]: 3.4; IC50 (HepG2): 12.3 µM; IC50 (B16-F10 [2]): 9.01 µM

**Q.** For CC(=O)N1N=C(c2ccc3ccccc3c2)OC1c1ccccc1 (centres undefined), which IC50 (MCF7) is on record?
**A.** 2.43 µM

**Q.** What about the IC50 [1] of the same compound?
**A.** 21.2 µM

**Q.** What about the pIC50 [1] of the same compound?
**A.** 4.17

**Q.** What about the IC50 (HepG2) of the same compound?
**A.** 2.11 µM

**Q.** And the IC50 (B16-F10 [2])?
**A.** 2.57 µM

**Q.** For CC(=O)N1N=C(c2ccc3ccccc3c2)OC1c1ccccc1Cl (centres undefined), which IC50 (MCF7) is on record?
**A.** 2.36 µM

**Q.** And the IC50 [1]?
**A.** 51.4 µM

**Q.** And the pIC50 [1]?
**A.** 3.83

**Q.** And the IC50 (HepG2)?
**A.** 4.32 µM

**Q.** And the IC50 (B16-F10 [2])?
**A.** 4.93 µM

**Q.** Which results are given for CC(=O)N1N=C(c2ccc3ccccc3c2)OC1c1ccc(C)cc1 (centres undefined)?
**A.** IC50 (MCF7): 2.9 µM; IC50 [1]: 30.5 µM; pIC50 [1]: 4.03; IC50 (HepG2): 2.26 µM; IC50 (B16-F10 [2]): 3.85 µM

**Q.** Which IC50 (MCF7) does the source give for CC(=O)N1N=C(c2ccc3ccccc3c2)OC1c1ccccc1F (centres undefined) here?
**A.** 3.44 µM

**Q.** What about the IC50 [1] of the same compound?
**A.** 48.1 µM

**Q.** What about the pIC50 [1] of the same compound?
**A.** 3.84

**Q.** What about the IC50 (HepG2) of the same compound?
**A.** 3.36 µM

**Q.** And the IC50 (B16-F10 [2])?
**A.** 6.05 µM

**Q.** What does the source list for CC(=O)N1N=C(c2ccc3ccccc3c2)OC1c1ccccn1 (centres undefined)?
**A.** IC50 (MCF7): 6.02 µM; IC50 [1]: 53.8 µM; pIC50 [1]: 3.77; IC50 (HepG2): 5.26 µM; IC50 (B16-F10 [2]): 7.18 µM

**Q.** With COc1ccc(/C=C\c2cc(OC)c(OC)c(OC)c2)cc1O [COMBRETASTATIN A4] as the compound, how does the IC50 (MCF7) read?
**A.** 0.48 µM

**Q.** What about the IC50 [1] of the same compound?
**A.** 2.9 µM

**Q.** What about the IC50 (HepG2) of the same compound?
**A.** 0.54 µM

**Q.** And the IC50 (B16-F10 [2])?
**A.** 0.75 µM

**Q.** Which results are given for CC(=O)N1N=C(c2ccc3ccccc3c2)OC1c1ccncc1 (centres undefined)?
**A.** IC50 (MCF7): 2.56 µM; IC50 [1]: 22.8 µM; pIC50 [1]: 4.14; IC50 (HepG2): 2.17 µM; IC50 (B16-F10 [2]): 2.97 µM

**Q.** What does the source list for CC(=O)N1N=C(c2ccc3ccccc3c2)OC1c1ccc(Cl)cc1 (centres undefined)?
**A.** IC50 (MCF7): 2.63 µM; IC50 [1]: 12.7 µM; pIC50 [1]: 4.44; IC50 (HepG2): 1.88 µM; IC50 (B16-F10 [2]): 2.48 µM

**Q.** With CC(=O)N1N=C(c2ccc3ccccc3c2)OC1c1cccc(Br)c1 (centres undefined) as the compound, how does the IC50 (MCF7) read?
**A.** 2.34 µM

**Q.** What about the IC50 [1] of the same compound?
**A.** 19.4 µM

**Q.** And the pIC50 [1]?
**A.** 4.3

**Q.** What about the IC50 (HepG2) of the same compound?
**A.** 1.68 µM

**Q.** What about the IC50 (B16-F10 [2]) of the same compound?
**A.** 2.36 µM

**Q.** With COc1cc2c(c(OC)c1OC)-c1ccc(OC)c(=O)cc1[C@@H](NC(C)=O)CC2 [COLCHICINE] as the compound, how does the Activity (B16-F10 [6]) read?
**A.** 75.24%

**Q.** And the Activity (B16-F10 [7])?
**A.** 2.43%

**Q.** For CC(=O)N1N=C(c2ccc3ccccc3c2)OC1c1cccc(F)c1 (centres undefined), which IC50 (MCF7) is on record?
**A.** 1.98 µM

**Q.** And the IC50 [1]?
**A.** 9.2 µM

**Q.** And the pIC50 [1]?
**A.** 4.55

**Q.** And the IC50 (HepG2)?
**A.** 1.86 µM

**Q.** And the IC50 (B16-F10 [2])?
**A.** 1.61 µM

**Q.** What does the source list for CC(=O)N1N=C(c2ccc3ccccc3c2)OC1c1ccccc1O (centres undefined)?
**A.** IC50 (MCF7): 2.12 µM; IC50 [1]: 27.1 µM; pIC50 [1]: 4.08; IC50 (HepG2): 1.84 µM; IC50 (B16-F10 [2]): 2.58 µM
